The text below walks through data of ChEMBL document CHEMBL1255381, “Golgicide A reveals essential roles for GBF1 in Golgi assembly and function” (Nat Chem Biol, 2009).

Experiment [1] concerns Vero. Put plainly: Induction of depolymerization of actin microfilaments in african green monkey Vero cells at 25 uM after 30 mins by immunofluorescence method. Type of experiment: functional, cell-based. The conditions noted are these: Chlorocebus sabaeus.
For experiment [2], the system named is Vero. Put plainly: Effect on disruption of microtubules in african green monkey Vero cells at 5 ug/ml after 30 mins by immunofluorescence method. The class given is functional, cell-based. The conditions noted are these: Chlorocebus sabaeus. The essentials:
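They were then fixed and immunostained for microtubules, and microtubule morphology was judged by immunofluorescence microscopy against DMSO-treated cells.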

The structures appear in SMILES notation. The source made the active and inactive calls. The rule behind the calls is not given here.

Turning to `C=C1[C@@H](C)[C@H]2[C@H](Cc3ccccc3)NC(=O)[C@]23OC(=O)/C=C/[C@H](O)CCC[C@@H](C)C/C=C/[C@H]3[C@@H]1O`, in the experiment on Vero [1], the outcome was Active.
For `COC(=O)Nc1nc2cc(C(=O)c3cccs3)ccc2[nH]1`, in the experiment with Vero [2], the result was Active.
